Screens from PubChem BioAssay.
Rows were chosen to be rich in hits. Some 2.2% of all compounds tested hit in one or more screens of this group.
Wee1 stabilizer – blocks degradation of human Wee1 kinase | HeLa Luc-Wee1K328M stability, luciferase luminescence; 100% = proteasome inhibitor MG132 effect | reporter increase, % at 5 µM | hit rate 1.2% among 220,000 | AID 1321;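 active = activation above the mean of all tested compounds plus 3 SD, set per screening run, cut at about 8.8% in these data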;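 also: cells exposed to compound for 20 h before luminescence read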
FXIIa inh 1536 – factor XIIa (human) inhibition. P00748. purified FXIIa, Boc-QGR-AMC fluorogenic substrate, 2 h. inhibition, % at 5 µM. hit rate 0.3% among 220,000. AID 800; in the data active = inhibition above about 40%
thrombin 1536 – inhibitors of human thrombin; P00734; alpha-thrombin, Boc-VPR-AMC fluorogenic substrate cleavage; inhibition, % at 5 µM; hit rate 0.26% among 220,000;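 active = inhibition at or above 40%; inactive = inhibition below 40%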
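System – human alpha-thrombin · Medium – pH 7.5 Tris (50 mM) with NaCl 150 mM, Tween 20 0.05% · Compound – single-point dosing at 5 µM, 0.2% DMSO · Incubation – enzyme reaction carried out at room temperature · Technique – fluorescence of released AMC, ex 355 nm, em 460 nm · Read-out basis – % inhibition of thrombin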
FXIa inh 1536 – inhibitors of human coagulation factor XIa; hit rate 0.14% among 220,000; P03951; purified FXIa, Boc-Glu-Ala-Arg-AMC fluorogenic substrate; inhibition, % at 5 µM;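 active = inhibition of at least 40%; inactive = inhibition below 40%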;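 also: fluorescence of freed AMC excited at 355 nm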
Target sequence (P03951 19-387 limits assumed): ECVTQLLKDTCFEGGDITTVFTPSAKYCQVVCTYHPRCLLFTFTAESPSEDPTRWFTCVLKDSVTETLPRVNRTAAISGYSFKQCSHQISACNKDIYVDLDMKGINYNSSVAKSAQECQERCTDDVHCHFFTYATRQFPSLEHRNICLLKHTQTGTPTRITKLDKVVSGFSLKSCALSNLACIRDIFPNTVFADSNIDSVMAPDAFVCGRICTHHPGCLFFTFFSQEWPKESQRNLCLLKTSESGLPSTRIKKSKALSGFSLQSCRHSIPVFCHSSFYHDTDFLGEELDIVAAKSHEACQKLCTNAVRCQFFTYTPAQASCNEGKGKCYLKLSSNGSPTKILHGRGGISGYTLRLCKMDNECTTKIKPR
Target sequence (P03951 388-625 limits assumed): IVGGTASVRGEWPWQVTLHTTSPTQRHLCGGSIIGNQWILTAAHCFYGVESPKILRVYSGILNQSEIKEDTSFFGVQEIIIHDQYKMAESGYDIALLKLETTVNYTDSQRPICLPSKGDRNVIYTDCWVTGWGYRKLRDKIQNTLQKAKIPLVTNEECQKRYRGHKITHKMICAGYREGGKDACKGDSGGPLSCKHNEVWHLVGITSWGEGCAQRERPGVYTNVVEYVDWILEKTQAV
hK5 inh – inhibitors of human kallikrein 5; recombinant hK5, fluorogenic AMC substrate cleavage; inhibition, % at 5 µM; hit rate 0.59% among 210,000;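 active = inhibition of 40% or more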
Each line names hits and unclear results; the compound was inactive in the other large screens.

NS(=O)(=O)c1ccc2c(c1)oc(=O)c1cc(S(N)(=O)=O)ccc12	none
CN1C(=O)C(O)(c2sc(N)nc2-c2ccccc2)c2ccccc21 (stereo not given)	hK5 inh 56
Cc1nc(SCC(=O)NC(=O)NC(C)C)nc(C)c1C	hK5 inh 50
CNCC(O)COc1ccccc1 (stereo not given)	none
O=C(O)C1CCCCC1C(=O)NCc1ccc(Cl)c(Cl)c1 (stereo not given)	none
Cc1ccc(S(=O)(=O)n2ccc(-c3cccc(OCc4c(F)cccc4Cl)c3)n2)cc1	none
C=CCNC(=O)/C(C#N)=C\c1cc(Cl)c(O)c(OCC)c1	thrombin 1536 48.1, hK5 inh 52.2
Cc1ccc(S(=O)(=O)n2ccc(-c3ccc(OCc4c(F)cccc4Cl)cc3)n2)cc1	Wee1 stabilizer 8.8
CCN(CC)CCCN1C(=O)CSC1c1ccc2c(c1)OCO2 (stereo not given)	hK5 inh 52
CCC1CCC(C(=O)NC(C(=O)NCCCN2CCCCC2C)C(C)C)CC1 (stereo not given)	none
Brc1ccc(-c2cn3ccccc3n2)cc1	Wee1 stabilizer 9.1
O=C(CN1C(=O)c2cccc3cccc1c23)NCc1ccc2c(c1)OCO2	FXIIa inh 1536 104.7, hK5 inh 41.3
NC(=O)C1CCN(CCS(=O)(=O)c2ccc(Cl)cc2)CC1	none
Cc1cc(C)n2ncc(/C(N)=N/OC(=O)Nc3ccccc3)c2n1	none
COc1ccccc1NS(=O)(=O)c1cc(NC(=O)C(C)C)ccc1N1CCCCC1	none
Clc1cc(Cl)c(OCc2nc(-c3ccccn3)no2)cc1Cl	none
CNC(=S)Nc1ccc2[nH]c(=O)[nH]c2c1	none
CCOC(=O)c1cccc(NC(=O)C2CCN(S(=O)(=O)c3cccs3)CC2)c1	none
COc1ccccc1CNCC(=O)Nc1ccc(N2CCOCC2)cc1	none
CCSc1nc2cc(OC)c(OC)cc2c(=O)n1CC	hK5 inh 66
COc1nc(OC)nc(N2CCC(NC(=O)C(Cc3cccc(OC)c3OC)NC(C)=O)CC2)n1 (stereo not given)	none
CCCCCCCCS(=O)c1sc2nc3c(cc2c1N)CCCC3 (stereo not given)	none
CCn1c(SCC(=O)Nc2nccs2)nnc1-c1ccccc1	hK5 inh 41
COc1ccc(N(CC(=O)N2CCC(Cc3ccccc3)CC2)S(C)(=O)=O)cc1	none
COc1cc(CNc2ncn[nH]2)cc(Br)c1OC	hK5 inh 71
S=C1Nc2ccccc2Sc2ccc(Cl)cc21	hK5 inh 67
CCN(C(=O)c1cnc(NC(C)C)cc1C(F)(F)F)c1ccc(Cl)cc1Cl	none
O=C1c2ccccc2C(Nc2ccc3c(c2)OCCO3)N1c1ccccn1 (stereo not given)	hK5 inh 51
Cc1cccc(N2C(=O)C3C4C=CC(C5CC45)C3C2=O)n1 (stereo not given)	none
O=C(Nc1cccc(F)c1)C1CCN(C(=O)c2ccccc2Cl)CC1	hK5 inh 46
CCOC(=O)Cc1csc(NC(=O)CC(C)(C)CC(=O)O)n1	FXIa inh 1536 59.1, hK5 inh 50.0
COc1cccc(NC(=O)C(=S)NC2CCCCC2)c1	Wee1 stabilizer 9.7
O=C(COc1ccc(F)cc1)NN1C(=O)CSC1=S	none
CCOc1ccc(S(=O)(=O)N(C)c2ccc(OCC(=O)NCCc3ccc(OC)cc3)cc2)cc1	none
CCOCCCNC(=O)c1c(N)n(-c2ccc3c(c2)OCO3)c2nc3ccccc3nc12	Wee1 stabilizer 9.4
CC1CCC2(CC1)NC(=S)N(c1ccccc1)N2 (stereo not given)	none
COc1ccc2[nH]c3c(=O)n4c(nc3c2c1)SCCC4	none (no result: hK5 inh)
O=C(NN=C1CCCCCC1)c1cn(-c2ccccc2)nc1-c1ccccc1	thrombin 1536 100.1
CNC(=S)N/N=C(\C)c1ccc(C(C)(C)C)cc1	hK5 inh 49
Cc1c(Cl)cccc1Nc1nc(N)nc(CN2CCc3ccccc3C2)n1	FXIIa inh 1536 43
CCn1c(Cc2ccccc2)nnc1SCC(=O)Nc1nccs1	none
Cc1ccccc1C(=O)NC1CCSC1=O (stereo not given)	FXIa inh 1536 50.1
Cc1cc(NC(=O)CN2C(=O)NC3(CCCCCC3)C2=O)no1	none
O=C(O)c1ccc(N=Nc2c(O)[nH]c3cc(Cl)ccc23)cc1	Wee1 stabilizer 12
CC(C)c1nc(SCC(=O)Nc2c[nH]c(=O)[nH]c2=O)c2cnn(-c3ccccc3)c2n1	none
COC(=O)CN1C(=O)C(O)(CC(=O)c2ccc(Cl)cc2)c2ccccc21 (stereo not given)	thrombin 1536 41
COc1ccc(CCNC(=O)C(C(=O)c2ccccc2)n2ccccc2=O)cc1OC (stereo not given)	Wee1 stabilizer 11
CCn1nc(C)c(NC(=O)Nc2cccc(Cl)c2Cl)c1C	none (no result: hK5 inh)
O=C(CN1CCCN(Cc2ccc(F)cc2Cl)C1=O)NC1CCCCCCC1	hK5 inh 104.1
Cc1nc2c3cc(F)ccc3n(CCN3CCCCC3)c2s1	Wee1 stabilizer 9.7 (no result: hK5 inh)
COc1ccccc1NC(=O)CSc1nnnn1C	FXIIa inh 1536 59
N#Cc1c(Cl)cccc1-n1ccnc1	none
COc1ccccc1CNC(=O)CCS(=O)(=O)c1cccc2nonc12	Wee1 stabilizer 9.8
CCOC(=O)c1ccc2c(c1)nc(C1CCN(S(=O)(=O)c3cccs3)CC1)n2CC	FXIIa inh 1536 52
COCCCN(C(=S)Nc1cc(C)cc(C)c1)C(C)c1ccncc1 (stereo not given)	none
COc1cccc(C2=NOC(C(=O)Nc3c(C)n(C)n(-c4ccccc4)c3=O)C2)c1 (stereo not given)	none
Cc1occc1C(=O)Nc1cccnc1	hK5 inh 77.7
CCN1/C(=C/c2ccc3cc(C)cc(C)c3[n+]2CC)Sc2cc(C)ccc21	none
CCOC(=O)Cc1csc(NC(=O)CCC(=O)O)n1	none
CCN1C(=O)c2cccc3c(NC(=O)c4ccc(S(=O)(=O)N5CCOCC5)cc4)ccc1c23	none
CCc1ccc(C(=O)OCC(=O)c2c(N)n(CC(C)C)c(=O)n(C)c2=O)cc1	none
CN(C)C(=O)c1c2c(nc3ccccc13)-c1ccccc1CC2	Wee1 stabilizer 8.9
O=C(NC(=S)Nc1ccccc1F)c1ccc(Br)o1	Wee1 stabilizer 11.3
CCOc1ccc(NC(=O)Cn2cncc2-c2ccc([N+](=O)[O-])cc2)cc1	hK5 inh 41
COc1ccc(CN(C(=O)c2cc(=O)c3cc(C)cc(C)c3o2)C2CCS(=O)(=O)C2)cc1 (stereo not given)	none
O=C(Nc1nnc(-c2ccccn2)o1)c1cccc(Cl)c1	none
CC(=O)c1ccc(Oc2cnccn2)cc1	none
CCn1nc(CC(=O)O)c2ccccc2c1=O	FXIa inh 1536 65.8
CC(=O)Nc1ccc(CN2CCCC(C(=O)c3cccc(C(F)(F)F)c3)C2)cc1 (stereo not given)	none (no result: hK5 inh)
COc1ccc(-c2csc(N)n2)cc1F	none
CCCN1CCC(NCc2cn(C)nc2-c2ccc(Oc3ccccc3)cc2)CC1	hK5 inh 45
